Test results taken from ChEMBL document CHEMBL1124007, “Synthesis and structure-activity relationships of a new series of antiarrhythmic agents: monobasic derivatives of disobutamide” (1988).

Legend:
Canis familiaris [1] = species on record: Canis familiaris; assay: Mean effective dose required to suppress ventricular ectopic rate in dog greater than or equal to 25% for a minimum duration of 10 min; type: functional; settings: Canis lupus familiaris, Cardiac ventricle, read-out: MED
[2] = molecular target: T1, Muscarinic acetylcholine receptor (Rattus norvegicus) (UniProt P08482+P08483+P08485+P08911+P10980); assay: Ratio of Muscarinic acetylcholine receptor affinity (IC50) of test compound to that of disopyramide; 1/4; type: protein assay
[3] = molecular target: T1, Muscarinic acetylcholine receptor (Rattus norvegicus); assay: Ratio of Muscarinic acetylcholine receptor affinity (IC50) of test compound to that of disopyramide; 1/16; type: protein assay
Canis familiaris [4] = assay: Myocardial depression determined by monitoring the maximum rate of rise of left ventricular pressure in dog at 3 mg/kg dose; type: functional, Canis lupus familiaris, Heart left ventricle
How it was run: (§1)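 Closed-chest anesthetized dogs given compound intravenously at the stated dose; myocardial depression taken as percent decrease in maximum rate of rise of left ventricular pressure (max dP/dt), mean ± standard error of the mean over the dogs tested. ≤25% depression at the mean effective antiarrhythmic dose was deemed acceptable.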

[5] = molecular target: T1, Muscarinic acetylcholine receptor (Rattus norvegicus); assay: Ratio of Muscarinic acetylcholine receptor affinity (IC50) of test compound to that of disopyramide; 1/6; type: protein assay
Canis familiaris [6] = species on record: Canis familiaris; assay: Mean effective dose required to suppress ventricular ectopic rate in dog greater than or equal to 25% for a minimum duration of 10 min; Lethal; type: functional; settings: Canis lupus familiaris, Cardiac ventricle, read-out: MED
Canis familiaris [7] = assay: Myocardial depression determined by monitoring the maximum rate of rise of left ventricular pressure in dog at 9 mg/kg dose; type: functional, Canis lupus familiaris, Heart left ventricle; how it was run: as §1
[8] = molecular target: T1, Muscarinic acetylcholine receptor (Rattus norvegicus); assay: Ratio of Muscarinic acetylcholine receptor affinity (IC50) of test compound to that of disopyramide; 1/24; type: protein assay
Canis familiaris [9] = species on record: Canis familiaris; assay: Mean effective dose required to suppress ventricular ectopic rate in dog greater than or equal to 25% for a minimum duration of 10 min; Side effects; type: functional, organism-based; settings: Canis lupus familiaris; Cardiac ventricle
[10] = molecular target: T1, Muscarinic acetylcholine receptor (Rattus norvegicus); assay: Ratio of Muscarinic acetylcholine receptor affinity (IC50) of test compound to that of disopyramide; 1/2; type: protein assay
[11] = molecular target: T1, Muscarinic acetylcholine receptor (Rattus norvegicus); assay: (§2) Ratio of Muscarinic acetylcholine receptor affinity (IC50) of test compound to that of disopyramide; type: protein assay
[12] = molecular target: T1, Muscarinic acetylcholine receptor (Rattus norvegicus); assay: as §2; type: protein assay; remark: listed apart in the source
How it was run: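 Muscarinic receptor binding by displacement of [³H]QNB, test compound at three to six concentrations in triplicate. IC50 from log probit analysis. Value expressed as IC50(test)/IC50(disopyramide).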

Canis familiaris [13] = assay: Myocardial depression determined by monitoring the maximum rate of rise of left ventricular pressure in dog at 10 mg/kg dose; type: functional, Canis lupus familiaris, Heart left ventricle

Structure (SMILES): CC(C)N(CCC(CCC1CCCCN1)(C(N)=O)c1ccccc1Cl)C(C)C (centres undefined)
- minimal effective dose (Canis familiaris [1]): 12.5 mg/kg
- Ratio [2]: 0.25

Structure (SMILES): CC(C)N(CCC1(c2ccc(-c3ccccc3)cc2)CC2CCCCN2C1=O)C(C)C (centres undefined)
- Ratio [3]: 0.0625
- Decrease (Canis familiaris [4]): 35%
- minimal effective dose (Canis familiaris [1]): 3 mg/kg

Structure (SMILES): CC(C)N(CCC1(c2ccccc2)CC2CCCCN2C1=O)C(C)C.Cl (centres undefined)
- Ratio [5]: 0.167
- minimal effective dose (Canis familiaris [1]): 10 mg/kg

Structure (SMILES): CC(C)N(CCC(CCN1CCCCC1)(C(N)=O)c1ccccc1Cl)C(=O)c1ccccc1 (centres undefined)
- minimal effective dose (Canis familiaris [1]): 2 mg/kg
- minimal effective dose (Canis familiaris [6]): 5 mg/kg

Structure (SMILES): CC(=O)N(CCC(CCN1CCCCC1)(C(N)=O)c1ccccc1Cl)C(C)C (centres undefined) [BIDISOMIDE]
- Decrease (Canis familiaris [7]): 20%
- minimal effective dose (Canis familiaris [1]): 9 mg/kg
- Ratio [8]: 0.0417

Structure (SMILES): CC(C)N(CCC1(c2ccccc2Cl)CC2CCCCN2C1=O)C(C)C (centres undefined)
- MED (Canis familiaris [9]): Side effects
- Ratio [10]: 0.5
- minimal effective dose (Canis familiaris [1]): 3.5 mg/kg
- Ratio [11]: 1

Structure (SMILES): CC(C)N(CCC(C(N)=O)(c1ccccc1)c1ccccn1)C(C)C (centres undefined) [DISOPYRAMIDE]
- Ratio [12]: 1
- minimal effective dose (Canis familiaris [1]): 10 mg/kg
- Decrease (Canis familiaris [13]): 56%
